Compound activity: PubChem, Broad Institute
Compounds with a hit are over-represented: about 2% of the library has one in this group of screens.
HIF activator: HIF pathway transcriptional activation. U2OS HRE-luciferase reporter, luminescence; normalized: DMSO 0%, desferrioxamine 100%. activation, % at 7.5 µM (by protocol). hit rate 0.32% among 300,000;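 active = mean activation of at least 10% of the iron chelator positive control signal, with at least half of replicates also reaching 10%; inconclusive = mean and replicate majority disagree about reaching 10%; inactive = mean and most replicates under 10%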
ARNT-TACC3 inh: ARNT/TACC3 interaction disruption; AlphaScreen His-ARNT PAS-B/GST-TACC3 binding, luminescence; TACC3 fragment carries E629A point mutation; inhibition, % at 9.99 µM; hit rate 0.66% among 390,000; AID 623870;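 active = mean inhibition of replicates at least 50% and at least half of replicates each reaching 50%; inconclusive = half or more replicates reach 50% but mean below 50%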
T cruzi repl: blocks replication of Trypanosoma cruzi; T. cruzi beta-gal in NIH3T3, luminescence, 90 h; inhibition, % (test concentration not listed); hit rate 1.4% among 300,000; AID 1885;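 active = mean inhibition across valid replicates above about 55%, limit read from the data; inconclusive = mean below that limit but half or more replicates reach it; inactive = mean below it, under half of replicates reach it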;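 note: signal also drops with host cell toxicity which is not excluded here; higher percent means less beta-gal luminescence so fewer parasites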
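Read-out: Parasite load inhibition, % | Test system: Mouse NIH/3T3 fibroblasts infected with β-gal-expressing T. cruzi Tulahuen C4 | Amount: 5,000 cells/well | Medium: DMEM, 2% fetal bovine serum | Signal: GalScreen β-gal luminescence, detergent lysis, 60 min | Timing: 3 h attach, ≥90 h co-culture | Also added: Tulahuen C4 trypomastigotes, 5000/well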
AI-2 QS mod: Vibrio harveyi AI-2 quorum sensing modulation. Vibrio harveyi JMH597 AI-2 luminescence/OD600 ratio, 9 h; hits give low values; strain lacks LuxN and CqsS sensors; 0 = neutral-control median. activity change, % at 7.5 µM. hit rate 0.4% among 300,000. AID 2094; in the data active = activity change below about -75%, passing the limit was not always enough; inconclusive = no clear call, values can overlap the other calls;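 note: luminescence divided by OD600 gain over 9 h not by final OD600 alone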
Of the large screens only hits and unclear results are named; the others gave an inactive call.

S=C(Nc1ccccc1)N1CCOCC1	AI-2 QS mod inconclusive
O=C(OCn1ncc(Cl)c(Cl)c1=O)c1ccccc1Cl	T cruzi repl 58
CCOC(=O)c1c(NC(=O)/C=C/C(=O)O)sc(C)c1-c1ccc(C(C)(C)C)cc1	T cruzi repl 57
CCN(CC)CCNc1ncnc2c1sc1nc(N3CCCC3)c3c(c12)CC(C)(C)OC3	T cruzi repl 61
Clc1ccc(-c2cnnc(-c3ccccn3)n2)cc1	ARNT-TACC3 inh 61 (no result: HIF activator, T cruzi repl, AI-2 QS mod)
CCC(=O)OCC(=O)Nc1cc([N+](=O)[O-])ccc1OC	none
Oc1cc(Nc2cccnc2)cc2cccnc12	ARNT-TACC3 inh 58 (no result: HIF activator, T cruzi repl, AI-2 QS mod)
COCc1c(C(=O)N/N=C(\C)c2ccc(Cl)s2)nnn1-c1nonc1N	HIF activator 29 (no result: ARNT-TACC3 inh)
CC(C)CC#Cc1ccc2c(c1)O[C@@H](CN(C)S(=O)(=O)c1cccc(F)c1)[C@@H](C)CN([C@@H](C)CO)S2(=O)=O	none (no result: HIF activator, T cruzi repl, AI-2 QS mod)
COc1ccc(CCn2c(SCCN3CCCCC3)nc3ccccc3c2=O)cc1OC	T cruzi repl 67
C[C@H](NC(=O)[C@H]1[C@H](CO)[C@H]2Cn3c(ccc(-c4ccncc4)c3=O)[C@@H]1N2C)c1ccccc1	none (no result: HIF activator, T cruzi repl, AI-2 QS mod)
CC(=O)c1ccc(NC(=O)COC(=O)c2c3c(nc4ccccc24)/C(=C\c2cccs2)CCC3)cc1	none
C[C@H](CO)N1C[C@H](C)[C@@H](CN(C)CC2CC2)Oc2c(NS(=O)(=O)c3cccs3)cccc2C1=O	none (no result: HIF activator, T cruzi repl, AI-2 QS mod)
CCc1ccc(-c2cc(C(F)(F)F)n3nc(C(=O)Nc4c(C)nn(Cc5ccccc5C)c4C)cc3n2)s1	T cruzi repl 59
CC(C)CC#Cc1cnc2c(c1)C(=O)N([C@H](C)CO)C[C@@H](C)[C@@H](CN(C)Cc1cncnc1)O2	none (no result: HIF activator, T cruzi repl, AI-2 QS mod)
COC(=O)C[C@@H]1C[C@@H]2c3cc(NC(=O)c4cccnc4)ccc3O[C@@H]2[C@@H](CO)O1	none (no result: HIF activator, T cruzi repl, AI-2 QS mod)
O=[N+]([O-])c1ccc(Sc2cccc3cccnc23)cc1	none
CC(=O)OCCCNc1cc(Sc2nc3ccccc3s2)c2nonc2c1[N+](=O)[O-]	T cruzi repl 69
Cc1cc(N2CCN(C)CC2)ccc1NC(=O)c1c2c(nc3ccccc13)CCN(Cc1ccccc1)C2	T cruzi repl 58
CO[C@@H]1CN(C)C(=O)c2cc(NS(=O)(=O)c3c(C)noc3C)ccc2OC[C@H](C)NC[C@@H]1C	none (no result: HIF activator, T cruzi repl, AI-2 QS mod)
CCOCCCN(C)C1CCN(C(=O)c2oc3ccccc3c2NC(=O)c2ccc(F)cc2)CC1	T cruzi repl 56 (no result: HIF activator)
C[C@@H]1CN([C@@H](C)CO)C(=O)c2cc(-c3ccncc3)cnc2O[C@H]1CN(C)C(=O)c1ccncc1	none (no result: HIF activator, T cruzi repl, AI-2 QS mod)
CC1=CC(=C(C#N)c2nc3ccccc3s2)C=C(C)N1Cc1ccco1	T cruzi repl 64
COc1ccc(S(=O)(=O)Nc2cccc3c2O[C@@H](CN(C)Cc2ccncc2)[C@H](C)CN([C@@H](C)CO)C3=O)cc1	none (no result: HIF activator, T cruzi repl, AI-2 QS mod)
O=C(C[C@H]1C[C@@H]2c3cc(NC(=O)c4cccnc4)ccc3O[C@@H]2[C@@H](CO)O1)NCc1ccc(Oc2ccccc2)cc1	none (no result: HIF activator, T cruzi repl, AI-2 QS mod)
Oc1cc(NCCc2cccnc2)cc2cccnc12	ARNT-TACC3 inh 73 (no result: HIF activator, T cruzi repl, AI-2 QS mod)
O=C(C[C@@H]1C=C[C@@H](NC(=O)C2CCOCC2)[C@@H](CO)O1)NCc1ccncc1	none (no result: HIF activator, T cruzi repl, AI-2 QS mod)
Cc1ccc(-c2csc3nc4c5ccccc5c(NCCCN5CCOCC5)nn4c(=O)c23)cc1	none (no result: ARNT-TACC3 inh)
O=C(C[C@@H]1C[C@H]2c3cc(NC(=O)c4cccnc4)ccc3O[C@H]2[C@@H](CO)O1)NCc1ccccc1	none (no result: HIF activator, T cruzi repl, AI-2 QS mod)
O=C(CN1CCN(c2ccccc2)CC1)Nc1cccc([N+](=O)[O-])c1	none
N#C/C(=C/c1ccc(N2CCOCC2)o1)c1ccc(Br)cc1	none
O=C(N[C@@H]1C=C[C@H](CC(=O)N2CCOCC2)O[C@@H]1CO)c1ccccn1	none (no result: HIF activator, T cruzi repl, AI-2 QS mod)
Nc1ccc(C23CC4CC(CC(CO)(C4)C2)C3)cc1	none
CCCCCn1c(N)c(-c2nc3ccccc3s2)c2c([N+](=O)[O-])nn(C)c(=O)c21	T cruzi repl 59 (no result: ARNT-TACC3 inh)
COc1ccc(CNN2CCCCC2C(=O)Nc2ccc(OC)c(OCC(C)C)c2)cc1OC (stereo not given)	T cruzi repl 57
COc1cc2c(cc1OC)[C@@H]1Cc3ccc(OC)c(OC)c3CN1CC2	T cruzi repl 56
Cc1ccc(OCC(=O)Nc2ccc(S(=O)(=O)N(C)C3CCN(C)CC3)cc2)c(C)c1	T cruzi repl 61
O=C(Cn1c2[n+](c3ccc(C(F)(F)F)cc31)CCCCC2)c1ccc2c(c1)OCCO2	T cruzi repl 68 (no result: ARNT-TACC3 inh)
CCC(C)(C)n1nnnc1C(c1ccc(C)cc1)N(Cc1ccco1)Cc1cccs1 (stereo not given)	T cruzi repl 55
O=C1C2=C(NC(=S)NC2c2ccc(Cl)cc2)NC(c2ccc(Cl)cc2)N1c1ccc(Cl)cc1 (stereo not given)	T cruzi repl 57
Cc1ccc(NC(=O)c2cc(NC(=O)c3ccco3)ccc2N2CCOCC2)cc1	none
O=C(Nc1ccc(OC(F)(F)F)cc1)N1CCN(c2ccnc3cc(Cl)ccc23)CC1	T cruzi repl 64 (no result: AI-2 QS mod)
COCC(=O)N1C[C@H]2[C@@H](c3ccccc31)[C@@H](CO)N2Cc1ccccc1Cl	none (no result: HIF activator, T cruzi repl, AI-2 QS mod)
C[C@@H]1CN([C@H](C)CO)C(=O)c2cc(NS(=O)(=O)c3ccccc3)ccc2O[C@@H](C)CCCCO[C@@H]1CN(C)C(=O)Cc1ccccc1	none (no result: HIF activator, T cruzi repl, AI-2 QS mod)
Cc1ccccc1OCCC(=O)Nc1ccc(S(=O)(=O)N(C)C2CCN(C)CC2)cc1	T cruzi repl 58
CCc1ccc(N2CC(C(=O)N/N=C/c3cc([N+](=O)[O-])ccc3O)CC2=O)cc1 (stereo not given)	none (no result: ARNT-TACC3 inh)
COc1ccc2nc(-c3ccc(N)cc3)[nH]c2c1	none
O=C(C[C@H]1CC[C@H]2[C@@H](COC[C@H](O)CN2C(=O)c2ccncc2)O1)NCc1cccc(F)c1	none (no result: HIF activator, T cruzi repl, AI-2 QS mod)
C=CCSc1nnc(-c2sc(-c3ccccc3)nc2C)n1C	none
Cc1c(C(=O)Nc2nc3ccccc3[nH]2)oc2c(Cl)cccc12	T cruzi repl 70 (no result: ARNT-TACC3 inh)
CC(=O)Nc1nc(NCc2ccccc2Cl)n(-c2ccccc2)n1	none
COCc1c(C(=O)N/N=C(/C)c2cccs2)nnn1-c1nonc1N	none
CN(C)CCNC(=O)c1ccc(Sc2ccc(Br)cc2)c([N+](=O)[O-])c1	T cruzi repl 77
O=C1C(=O)c2c(C(=O)c3ccccc3)coc2-c2ccccc21	T cruzi repl 58
O=C(NCc1ccccc1)c1cc(-c2ccco2)on1	none
C[C@@H]1CCCCO[C@@H](CN(C)S(=O)(=O)c2cccs2)[C@H](C)CN([C@@H](C)CO)C(=O)c2cc(NS(=O)(=O)c3cn(C)cn3)ccc2O1	none (no result: HIF activator, T cruzi repl, AI-2 QS mod)
CN(C)C(=O)C[C@@H]1C=C[C@@H](NC(=O)NC2CCCC2)[C@@H](CO)O1	none (no result: HIF activator, T cruzi repl, AI-2 QS mod)
CCC(=O)N[C@@H]1C=C[C@@H](CC(=O)NCc2ccccc2F)O[C@H]1CO	none (no result: HIF activator, T cruzi repl, AI-2 QS mod)
O=C(Cn1ncc(Cl)c(Cl)c1=O)c1ccc(Cl)cc1	T cruzi repl 75
